Assay results: ChEMBL document CHEMBL1140925, “Nuclear factor-kappaB mediated inhibition of cytokine production by imidazoline scaffolds” (J Med Chem, 2009)

Tests used:
HeLa [1] = assay: Effect on cell cycle arrest in TNF-alpha-stimulated human HeLa cells assessed as cell debris level at 1 uM after 8 hrs by propidium iodide-based flow cytometry; assay type: functional
HeLa [2] = assay: Cell cycle arrest in TNF-alpha-stimulated human HeLa cells transfected with NFkappaB-Luc assessed as accumulation at diploid G2 phase at 0.5 uM after 8 hrs by propidium iodide-based flow cytometry; assay type: functional
Outline: (§1)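 HeLa NF-κB-luc cells (stable, hygromycin-selected) were treated with vehicle (1% DMSO) or compound at 40–0.2 µM final for 8 h at 37 °C, 5% CO2. Adherent cells were trypsinized, resuspended in PBS/50% FBS, fixed overnight in 70% ice-cold ethanol and washed with cold PBS/10% FBS, then analysed for cell cycle by flow cytometry.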

[3] = Cytotoxicity against human whole blood lymphocytes assessed as survival cell count in millions at 10 uM by trypan blue staining based hemocytometer
HeLa [4] = assay: Cell cycle arrest in TNF-alpha-stimulated human HeLa cells transfected with NFkappaB-Luc assessed as accumulation at diploid G1 phase at 0.1 uM after 8 hrs by propidium iodide-based flow cytometry; assay type: functional
HeLa [5] = assay: Effect on cell cycle arrest in TNF-alpha-stimulated human HeLa cells assessed as cell aggregate level at 0.05 uM after 8 hrs by propidium iodide-based flow cytometry; assay type: functional
HeLa [6] = assay: Cell cycle arrest in TNF-alpha-stimulated human HeLa cells transfected with NFkappaB-Luc assessed as accumulation at diploid G1 phase at 5 uM after 8 hrs by propidium iodide-based flow cytometry; assay type: functional; outline: as §1
HeLa [7] = assay: Cell cycle arrest in TNF-alpha-stimulated human HeLa cells transfected with NFkappaB-Luc assessed as accumulation at G2/G1 phase at 0.1 uM after 8 hrs by propidium iodide-based flow cytometry; assay type: functional
HeLa [8] = assay: Cell cycle arrest in TNF-alpha-stimulated human HeLa cells transfected with NFkappaB-Luc assessed as accumulation at diploid stage at 10 uM after 8 hrs by propidium iodide-based flow cytometry; assay type: functional; outline: as §1
HeLa [9] = assay: Cell cycle arrest in TNF-alpha-stimulated human HeLa cells transfected with NFkappaB-Luc assessed as accumulation at S phase at 1 uM after 8 hrs by propidium iodide-based flow cytometry; assay type: functional
HeLa [10] = assay: Cell cycle arrest in TNF-alpha-stimulated human HeLa cells transfected with NFkappaB-Luc assessed as accumulation at diploid G2 phase at 1 uM after 8 hrs by propidium iodide-based flow cytometry; assay type: functional
HeLa [11] = assay: Cell cycle arrest in TNF-alpha-stimulated human HeLa cells transfected with NFkappaB-Luc assessed as accumulation at G2/G1 phase at 1 uM after 8 hrs by propidium iodide-based flow cytometry; assay type: functional
HeLa [12] = assay: Effect on cell cycle arrest in TNF-alpha-stimulated human HeLa cells assessed as cell debris level at 0.1 uM after 8 hrs by propidium iodide-based flow cytometry; assay type: functional
[13] = Cytotoxicity against human whole blood lymphocytes assessed as survival cell count in millions at 1 uM by trypan blue staining based hemocytometer
HeLa [14] = assay: Cell cycle arrest in human HeLa cells transfected with NFkappaB-Luc assessed as accumulation at diploid G1 phase at 20 uM after 8 hrs by propidium iodide-based flow cytometry; assay type: functional; outline: as §1
HeLa [15] = assay: Cell cycle arrest in TNF-alpha-stimulated human HeLa cells transfected with NFkappaB-Luc assessed as accumulation at diploid G1 phase at 1 uM after 8 hrs by propidium iodide-based flow cytometry; assay type: functional
HeLa [16] = assay: Effect on cell cycle arrest in human HeLa cells assessed as cell debris level at 20 uM after 8 hrs by propidium iodide-based flow cytometry; assay type: functional
Outline: (§2)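 Cells were exposed to vehicle (1% DMSO) or compound for 8 h at 37 °C, 5% CO₂. They were then trypsinized, resuspended in PBS with 50% FBS, fixed overnight in ice-cold 70% ethanol, and washed twice with ice-cold PBS containing 10% FBS before flow cytometric cell-cycle analysis.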

[17] = Cytotoxicity against human whole blood lymphocytes assessed as survival cell count in millions at 20 uM by trypan blue staining based hemocytometer
[18] = Cytotoxicity against human whole blood IL-1-beta-stimulated lymphocytes assessed as survival cell count in millions at 20 uM by trypan blue staining based hemocytometer
HeLa [19] = assay: Cell cycle arrest in TNF-alpha-stimulated human HeLa cells transfected with NFkappaB-Luc assessed as accumulation at diploid stage at 20 uM after 8 hrs by propidium iodide-based flow cytometry; assay type: functional; outline: as §1
HeLa [20] = assay: Cell cycle arrest in TNF-alpha-stimulated human HeLa cells transfected with NFkappaB-Luc assessed as accumulation at S phase at 0.1 uM after 8 hrs by propidium iodide-based flow cytometry; assay type: functional
HeLa [21] = assay: Cell cycle arrest in TNF-alpha-stimulated human HeLa cells transfected with NFkappaB-Luc assessed as accumulation at diploid stage at 0.05 uM after 8 hrs by propidium iodide-based flow cytometry; assay type: functional
HeLa [22] = assay: Cell cycle arrest in TNF-alpha-stimulated human HeLa cells transfected with NFkappaB-Luc assessed as accumulation at diploid G2 phase at 10 uM after 8 hrs by propidium iodide-based flow cytometry; assay type: functional; outline: as §1
HeLa [23] = assay: Effect on cell cycle arrest in TNF-alpha-stimulated human HeLa cells assessed as cell aggregate level at 5 uM after 8 hrs by propidium iodide-based flow cytometry; assay type: functional
HeLa [24] = assay: Cell cycle arrest in TNF-alpha-stimulated human HeLa cells transfected with NFkappaB-Luc assessed as accumulation at S phase at 5 uM after 8 hrs by propidium iodide-based flow cytometry; assay type: functional; outline: as §1
HeLa [25] = assay: Cell cycle arrest in TNF-alpha-stimulated human HeLa cells transfected with NFkappaB-Luc assessed as accumulation at S phase at 20 uM after 8 hrs by propidium iodide-based flow cytometry; assay type: functional; outline: as §1
HeLa [26] = assay: Cell cycle arrest in TNF-alpha-stimulated human HeLa cells transfected with NFkappaB-Luc assessed as accumulation at diploid stage at 0.1 uM after 8 hrs by propidium iodide-based flow cytometry; assay type: functional
HeLa [27] = assay: Cell cycle arrest in TNF-alpha-stimulated human HeLa cells transfected with NFkappaB-Luc assessed as accumulation at G2/G1 phase at 5 uM after 8 hrs by propidium iodide-based flow cytometry; assay type: functional; outline: as §1
HeLa [28] = assay: Effect on cell cycle arrest in human HeLa cells assessed as cell aggregate level at 20 uM after 8 hrs by propidium iodide-based flow cytometry; assay type: functional; outline: as §2
HeLa [29] = assay: Cell cycle arrest in TNF-alpha-stimulated human HeLa cells transfected with NFkappaB-Luc assessed as accumulation at diploid G2 phase at 0.05 uM after 8 hrs by propidium iodide-based flow cytometry; assay type: functional
HeLa [30] = assay: Effect on cell cycle arrest in TNF-alpha-stimulated human HeLa cells assessed as cell aggregate level at 20 uM after 8 hrs by propidium iodide-based flow cytometry; assay type: functional
HeLa [31] = assay: Effect on cell cycle arrest in TNF-alpha-stimulated human HeLa cells assessed as cell debris level at 0.05 uM after 8 hrs by propidium iodide-based flow cytometry; assay type: functional
[32] = Cytotoxicity against human whole blood IL-1-beta-stimulated lymphocytes assessed as survival cell count in millions at 3 uM by trypan blue staining based hemocytometer
HeLa [33] = assay: Cell cycle arrest in TNF-alpha-stimulated human HeLa cells transfected with NFkappaB-Luc assessed as accumulation at G2/G1 phase at 20 uM after 8 hrs by propidium iodide-based flow cytometry; assay type: functional; outline: as §1

In the case of CCOC(=O)[C@]1(c2ccccc2)N=C(c2ccccc2)N(Cc2ccccc2)[C@@H]1c1ccccc1 (racemic), the Activity (HeLa [1]) is reported as 4.88%, the Activity (HeLa [2]) is reported as 13.4% and the Activity [3] is reported as 1.6 mL⁻¹. It also gave an Activity (HeLa [4]) of 64.5%, an Activity (HeLa [5]) of 0% and an Activity (HeLa [6]) of 66.37%. It also gave a Ratio (HeLa [7]) of 1.92, an Activity (HeLa [8]) of 100% and an Activity (HeLa [9]) of 22.9%. The Activity (HeLa [10]) was 13.88%, the Ratio (HeLa [11]) was 1.91 and the Activity (HeLa [12]) was 2%. For the same compound, the Activity [13] was 1.2 mL⁻¹, the Activity (HeLa [14]) was 65.19% and the Activity (HeLa [15]) was 63.22%. The Activity (HeLa [16]) was 9.42%, the Cell count [17] was 0.2617 and the Activity [18] was 1.46 mL⁻¹. It also gave an Activity (HeLa [19]) of 100%, an Activity (HeLa [20]) of 21.47% and an Activity (HeLa [21]) of 100%. The Activity (HeLa [22]) was 15.01%, the Activity (HeLa [23]) was 0% and the Activity (HeLa [24]) was 19.8%. For the same compound, the Activity (HeLa [25]) was 19.29%, the Activity (HeLa [26]) was 100% and the Ratio (HeLa [27]) was 1.91. It also gave an Activity (HeLa [28]) of 0%, an Activity (HeLa [29]) of 12.9% and an Activity (HeLa [30]) of 0%. It also gave an Activity (HeLa [31]) of 2.47%, an Activity [32] of 1.28 mL⁻¹ and a Ratio (HeLa [33]) of 1.9.
